Test results: ChEMBL document CHEMBL1143138, “Synthesis and antimicrobial activity of beta-lactam-bile acid conjugates linked via triazole” (Bioorg Med Chem Lett, 2008)
Converted amounts (≈) assume the structure as drawn.

What was measured:
Format in all cases: functional, organism-based
[1] = test system: Candida albicans; assay: Antimicrobial activity against Candida albicans NCL1 by broth microdilution method
Summary of the method: (§1)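 Standard NCCLS broth microdilution. Fungal strains were NCL isolates and bacterial strains were NCIM cultures, with DMSO as the negative control. MIC was taken as the concentration giving 90% growth inhibition relative to the growth control, and IC50 as the concentration giving 50% growth inhibition. Values are in µg/mL.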

[2] = test system: Cryptococcus neoformans; assay: Antimicrobial activity against Cryptococcus neoformans NCL2 by broth microdilution method; summary of the method: as §1
[3] = test system: Benjaminiella poitrasii; assay: Antimicrobial activity against Benjaminiella poitrasii NCL3 by broth microdilution method; summary of the method: as §1
[4] = test system: Yarrowia lipolytica; assay: Antimicrobial activity against Yarrowia lipolytica NCL4 by broth microdilution method; summary of the method: as §1
[5] = test system: Fusarium oxysporum; assay: Antimicrobial activity against Fusarium oxysporum NCL5 by broth microdilution method; summary of the method: as §1
[6] = test system: Escherichia coli; assay: Antimicrobial activity against Escherichia coli NCIM2574 by broth microdilution method; summary of the method: as §1
[7] = test system: Staphylococcus aureus; assay: Antimicrobial activity against Staphylococcus aureus NCIM2122 by broth microdilution method; summary of the method: as §1

Compound	IC50 [1] [µg/mL]	MIC [1] [µg/mL]	IC50 [2] [µg/mL]	MIC [2] [µg/mL]	IC50 [3] [µg/mL]	MIC [3] [µg/mL]	IC50 [4] [µg/mL]	MIC [4] [µg/mL]	IC50 [5] [µg/mL]	MIC [5] [µg/mL]	IC50 [6] [µg/mL]	MIC [6] [µg/mL]	IC50 [7] [µg/mL]	MIC [7] [µg/mL]
C#CCOC(=O)CC[C@@H](C)[C@H]1CC[C@H]2[C@@H]3[C@H](O)C[C@@H]4C[C@H](O)CC[C@]4(C)[C@H]3C[C@H](O)[C@]12C	128 (≈ 287 µM)	> 128	> 128	> 128	> 128	> 128	64 (≈ 143 µM)	> 128	128 (≈ 287 µM)	> 128	128 (≈ 287 µM)	> 128	128 (≈ 287 µM)	> 128
C#CCNC(=O)CC[C@@H](C)[C@H]1CC[C@H]2[C@@H]3CC[C@@H]4C[C@H](O)CC[C@]4(C)[C@H]3C[C@H](O)[C@]12C	64 (≈ 149 µM)	> 128	128 (≈ 298 µM)	> 128	128 (≈ 298 µM)	> 128	> 128	> 128	64 (≈ 149 µM)	> 128	> 128	> 128	128 (≈ 298 µM)	> 128
C#CCNC(=O)CC[C@@H](C)[C@H]1CC[C@H]2[C@@H]3[C@H](O)C[C@@H]4C[C@H](O)CC[C@]4(C)[C@H]3C[C@H](O)[C@]12C	> 128	> 128	> 128	> 128	> 128	> 128	64 (≈ 144 µM)	> 128	128 (≈ 287 µM)	> 128	128 (≈ 287 µM)	> 128	64 (≈ 144 µM)	> 128
C#CCOC(=O)CC[C@@H](C)[C@H]1CC[C@H]2[C@@H]3CC[C@@H]4C[C@H](O)CC[C@]4(C)[C@H]3C[C@H](O)[C@]12C	32 (≈ 74.3 µM)	128 (≈ 297 µM)	64 (≈ 149 µM)	> 128	128 (≈ 297 µM)	> 128	128 (≈ 297 µM)	> 128	64 (≈ 149 µM)	> 128	128 (≈ 297 µM)	> 128	128 (≈ 297 µM)	> 128
COc1ccc(N2C(=O)C(N=[N+]=[N-])C2c2ccccc2)cc1 (racemic)	64 (≈ 217 µM)	> 128	> 128	> 128	> 128	> 128	128 (≈ 435 µM)	> 128	64 (≈ 217 µM)	> 128	64 (≈ 217 µM)	> 128	> 128	> 128
COc1ccc(N2C(=O)C(N=[N+]=[N-])C2c2ccc(Cl)cc2)cc1 (racemic)	64 (≈ 195 µM)	> 128	64 (≈ 195 µM)	> 128	> 128	> 128	> 128	> 128	64 (≈ 195 µM)	> 128	128 (≈ 389 µM)	> 128	> 128	> 128
C[C@@H]1[C@H](O)[C@@H](C)/C=C/C=C/C=C/C=C/C=C/C=C/C=C/[C@H](O[C@@H]2O[C@H](C)[C@@H](O)[C@H](N)[C@@H]2O)C[C@@H]2O[C@](O)(C[C@@H](O)C[C@@H](O)[C@H](O)CC[C@@H](O)C[C@@H](O)CC(=O)O[C@H]1C)C[C@H](O)[C@H]2C(=O)O (stereo in doubt) [AMPHOTERICIN B]	0.5 (≈ 0.541 µM)	2 (≈ 2.16 µM)	8 (≈ 8.66 µM)	16 (≈ 17.3 µM)	8 (≈ 8.66 µM)	16 (≈ 17.3 µM)	8 (≈ 8.66 µM)	16 (≈ 17.3 µM)	8 (≈ 8.66 µM)	16 (≈ 17.3 µM)	–	–	–	–
CC1(C)S[C@@H]2[C@H](NC(=O)[C@H](N)c3ccccc3)C(=O)N2[C@H]1C(=O)O [AMPICILLIN]	–	–	–	–	–	–	–	–	–	–	1 (≈ 2.86 µM)	–	4 (≈ 11.4 µM)	–
OC(Cn1cncn1)(Cn1cncn1)c1ccc(F)cc1F [FLUCONAZOLE]	4 (≈ 13.1 µM)	32 (≈ 104 µM)	16 (≈ 52.2 µM)	32 (≈ 104 µM)	16 (≈ 52.2 µM)	32 (≈ 104 µM)	32 (≈ 104 µM)	64 (≈ 209 µM)	4 (≈ 13.1 µM)	8 (≈ 26.1 µM)	–	–	–	–
CN(C)[C@@H]1C(O)=C(C(N)=O)C(=O)[C@@]2(O)C(O)=C3C(=O)c4c(O)cccc4[C@@](C)(O)[C@H]3C[C@@H]12 [TETRACYCLINE]	–	–	–	–	–	–	–	–	–	–	4 (≈ 9 µM)	8 (≈ 18 µM)	8 (≈ 18 µM)	16 (≈ 36 µM)
